# ChEMBL document CHEMBL1287651, “Synthesis and in vitro antibacterial activity of fluoroquinolone derivatives containing 3-(N'-alkoxycarbamimidoyl)-4-(alkoxyimino) pyrrolidines” (2010)
# Columns and labels:
# Format in all cases: functional
# Pseudomonas aeruginosa [1] = experiment: Antibacterial activity against Pseudomonas aeruginosa 09-32 after 18 to 24 hrs by twofold serial dilution method
# Summary of the method: (§1)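 MIC determined by the standard twofold serial dilution method on agar media, screening against Gram-positive and Gram-negative strains. Levofloxacin and gemifloxacin were run alongside as reference drugs.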
# Pseudomonas aeruginosa [2] = experiment: Antibacterial activity against Pseudomonas aeruginosa 09-35 after 18 to 24 hrs by twofold serial dilution method; summary of the method: as §1
# Klebsiella pneumoniae [3] = experiment: Antibacterial activity against Klebsiella pneumoniae 09-22 after 18 to 24 hrs by twofold serial dilution method; summary of the method: as §1
# Klebsiella pneumoniae [4] = experiment: Antibacterial activity against Klebsiella pneumoniae 09-21 after 18 to 24 hrs by twofold serial dilution method; summary of the method: as §1
# Staphylococcus aureus [5] = experiment: Antibacterial activity against Staphylococcus aureus ATCC […] after 18 to 24 hrs by twofold serial dilution method; summary of the method: as §1
# Pseudomonas aeruginosa [6] = experiment: Antibacterial activity against Pseudomonas aeruginosa ATCC 27853 after 18 to 24 hrs by twofold serial dilution method; summary of the method: as §1
# [7] = test system: Staphylococcus epidermidis; experiment: Antibacterial activity against methicillin-resistant Staphylococcus epidermidis 09-3 after 18 to 24 hrs by twofold serial dilution method
# Summary of the method: (§2)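 Standard twofold serial agar dilution method on agar media for MIC determination. Screened against representative Gram-positive and Gram-negative strains. Levofloxacin and GMFX served as control drugs.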
# [8] = test system: Staphylococcus epidermidis; experiment: Antibacterial activity against methicillin-sensitive Staphylococcus epidermidis 09-6 after 18 to 24 hrs by twofold serial dilution method; summary of the method: as §2
# Staphylococcus aureus [9] = experiment: Antibacterial activity against methicillin-resistant Staphylococcus aureus 08-1 after 18 to 24 hrs by twofold serial dilution method; summary of the method: as §2
# Escherichia coli [10] = experiment: Antibacterial activity against Escherichia coli ATCC 25922 after 18 to 24 hrs by twofold serial dilution method; summary of the method: as §1
# Streptococcus pneumoniae [11] = experiment: Antibacterial activity against Streptococcus pneumoniae 08-4 after 18 to 24 hrs by twofold serial dilution method; summary of the method: as §1
# [12] = test system: Staphylococcus epidermidis; experiment: Antibacterial activity against methicillin-resistant Staphylococcus epidermidis 09-4 after 18 to 24 hrs by twofold serial dilution method; summary of the method: as §2
# Pseudomonas aeruginosa [13] = experiment: Antibacterial activity against Pseudomonas aeruginosa 09-33 after 18 to 24 hrs by twofold serial dilution method; summary of the method: as §1
# Escherichia coli [14] = experiment: Antibacterial activity against Escherichia coli 08-21 after 18 to 24 hrs by twofold serial dilution method; summary of the method: as §1
# Pseudomonas aeruginosa [15] = experiment: Antibacterial activity against Pseudomonas aeruginosa 09-34 after 18 to 24 hrs by twofold serial dilution method; summary of the method: as §1
# Escherichia coli [16] = experiment: Antibacterial activity against Escherichia coli 08-22 after 18 to 24 hrs by twofold serial dilution method; summary of the method: as §1
# [17] = test system: Staphylococcus epidermidis; experiment: Antibacterial activity against methicillin-resistant Staphylococcus epidermidis 09-2 after 18 to 24 hrs by twofold serial dilution method; summary of the method: as §2
# Staphylococcus aureus [18] = experiment: Antibacterial activity against methicillin-sensitive Staphylococcus aureus 08-2 after 18 to 24 hrs by twofold serial dilution method; summary of the method: as §2
# Klebsiella pneumoniae [19] = experiment: Antibacterial activity against Klebsiella pneumoniae 09-23 after 18 to 24 hrs by twofold serial dilution method; summary of the method: as §1
# Enterococcus faecium [20] = experiment: Antibacterial activity against Enterococcus faecium 08-7 after 18 to 24 hrs by twofold serial dilution method; summary of the method: as §1
# Enterococcus faecalis [21] = experiment: Antibacterial activity against Enterococcus faecalis 08-12 after 18 to 24 hrs by twofold serial dilution method; summary of the method: as §1
# Streptococcus pneumoniae [22] = experiment: Antibacterial activity against Streptococcus pneumoniae 08-2 after 18 to 24 hrs by twofold serial dilution method; summary of the method: as §1
# Enterococcus faecalis [23] = experiment: Antibacterial activity against Enterococcus faecalis 08-10 after 18 to 24 hrs by twofold serial dilution method; summary of the method: as §1
# [24] = test system: Staphylococcus epidermidis; experiment: Antibacterial activity against methicillin-sensitive Staphylococcus epidermidis 09-3 after 18 to 24 hrs by twofold serial dilution method; summary of the method: as §2
# Enterococcus faecium [25] = experiment: Antibacterial activity against Enterococcus faecium 08-2 after 18 to 24 hrs by twofold serial dilution method; summary of the method: as §1
SMILES,MIC (Pseudomonas aeruginosa [1]),MIC (Pseudomonas aeruginosa [2]),MIC (Klebsiella pneumoniae [3]),MIC (Klebsiella pneumoniae [4]),MIC (Staphylococcus aureus [5]),MIC (Pseudomonas aeruginosa [6]),MIC [7],MIC [8],MIC (Staphylococcus aureus [9]),MIC (Escherichia coli [10]),MIC (Streptococcus pneumoniae [11]),MIC [12],MIC (Pseudomonas aeruginosa [13]),MIC (Escherichia coli [14]),MIC (Pseudomonas aeruginosa [15]),MIC (Escherichia coli [16]),MIC [17],MIC (Staphylococcus aureus [18]),MIC (Klebsiella pneumoniae [19]),MIC (Enterococcus faecium [20]),further results
CCO/N=C1\CN(c2c(F)cc3c(=O)c(C(=O)O)cn(C4CC4)c3c2OC(F)F)CC1/C(N)=N\O (stereo not given),128 µg/mL,128 µg/mL,8 µg/mL,> 128 µg/mL,0.5 µg/mL,128 µg/mL,1 µg/mL,0.25 µg/mL,0.25 µg/mL,128 µg/mL,8 µg/mL,1 µg/mL,> 128 µg/mL,> 128 µg/mL,> 128 µg/mL,> 128 µg/mL,1 µg/mL,1 µg/mL,> 128 µg/mL,> 128 µg/mL,MIC (Enterococcus faecalis [21]): > 128 µg/mL; MIC (Streptococcus pneumoniae [22]): 8 µg/mL; MIC (Enterococcus faecalis [23]): > 128 µg/mL; MIC [24]: 1 µg/mL; MIC (Enterococcus faecium [25]): > 128 µg/mL
CCO/N=C1\CN(c2c(F)cc3c(=O)c(C(=O)O)cn(C4CC4)c3c2OC(F)F)CC1/C(N)=N\OC (stereo not given),64 µg/mL,64 µg/mL,32 µg/mL,32 µg/mL,0.125 µg/mL,8 µg/mL,0.25 µg/mL,0.25 µg/mL,0.25 µg/mL,16 µg/mL,64 µg/mL,0.25 µg/mL,64 µg/mL,64 µg/mL,64 µg/mL,64 µg/mL,64 µg/mL,0.25 µg/mL,32 µg/mL,64 µg/mL,MIC (Enterococcus faecalis [21]): 32 µg/mL; MIC (Streptococcus pneumoniae [22]): 64 µg/mL; MIC (Enterococcus faecalis [23]): 32 µg/mL; MIC [24]: 0.125 µg/mL; MIC (Enterococcus faecium [25]): 64 µg/mL
CCO/N=C1\CN(c2c(F)cc3c(=O)c(C(=O)O)cn(C4CC4)c3c2OC(F)F)CC1/C(N)=N\OCC (stereo not given),> 128 µg/mL,> 128 µg/mL,64 µg/mL,> 128 µg/mL,1 µg/mL,128 µg/mL,64 µg/mL,> 128 µg/mL,2 µg/mL,128 µg/mL,> 128 µg/mL,> 128 µg/mL,> 128 µg/mL,> 128 µg/mL,> 128 µg/mL,> 128 µg/mL,64 µg/mL,64 µg/mL,> 128 µg/mL,> 128 µg/mL,MIC (Enterococcus faecalis [21]): 64 µg/mL; MIC (Streptococcus pneumoniae [22]): > 128 µg/mL; MIC (Enterococcus faecalis [23]): > 128 µg/mL; MIC [24]: > 128 µg/mL; MIC (Enterococcus faecium [25]): > 128 µg/mL
CO/N=C1\CN(c2c(F)cc3c(=O)c(C(=O)O)cn4c3c2OC[C@@H]4C)CC1/C(N)=N\O (stereo not given in full),64 µg/mL,128 µg/mL,16 µg/mL,> 128 µg/mL,0.125 µg/mL,32 µg/mL,0.25 µg/mL,0.25 µg/mL,0.25 µg/mL,128 µg/mL,16 µg/mL,0.25 µg/mL,> 128 µg/mL,> 128 µg/mL,> 128 µg/mL,> 128 µg/mL,0.25 µg/mL,4 µg/mL,> 128 µg/mL,> 128 µg/mL,MIC (Enterococcus faecalis [21]): > 128 µg/mL; MIC (Streptococcus pneumoniae [22]): 0.25 µg/mL; MIC (Enterococcus faecalis [23]): > 128 µg/mL; MIC [24]: 0.25 µg/mL; MIC (Enterococcus faecium [25]): > 128 µg/mL
CCO/N=C1\CN(c2c(F)cc3c(=O)c(C(=O)O)cn4c3c2OC[C@@H]4C)CC1/C(N)=N\O (stereo not given in full),64 µg/mL,64 µg/mL,16 µg/mL,> 128 µg/mL,0.25 µg/mL,32 µg/mL,0.25 µg/mL,0.25 µg/mL,0.25 µg/mL,> 128 µg/mL,16 µg/mL,0.5 µg/mL,> 128 µg/mL,> 128 µg/mL,> 128 µg/mL,> 128 µg/mL,0.5 µg/mL,0.25 µg/mL,> 128 µg/mL,> 128 µg/mL,MIC (Enterococcus faecalis [21]): > 128 µg/mL; MIC (Streptococcus pneumoniae [22]): > 128 µg/mL; MIC (Enterococcus faecalis [23]): > 128 µg/mL; MIC [24]: 0.25 µg/mL; MIC (Enterococcus faecium [25]): > 128 µg/mL
CO/N=C1\CN(c2c(F)cc3c(=O)c(C(=O)O)cn4c3c2OC[C@@H]4C)CC1/C(N)=N\OC (stereo not given in full),8 µg/mL,8 µg/mL,0.5 µg/mL,> 128 µg/mL,0.125 µg/mL,4 µg/mL,0.25 µg/mL,0.25 µg/mL,0.25 µg/mL,128 µg/mL,0.25 µg/mL,0.25 µg/mL,> 128 µg/mL,> 128 µg/mL,> 128 µg/mL,> 128 µg/mL,0.25 µg/mL,0.25 µg/mL,> 128 µg/mL,128 µg/mL,MIC (Enterococcus faecalis [21]): > 128 µg/mL; MIC (Streptococcus pneumoniae [22]): 16 µg/mL; MIC (Enterococcus faecalis [23]): > 128 µg/mL; MIC [24]: 0.25 µg/mL; MIC (Enterococcus faecium [25]): 128 µg/mL
